Source: ChEMBL document CHEMBL2046370, “Beta-carboline alkaloids derived from the ascidian Synoicum sp” (Bioorg Med Chem, 2012)
In brackets after ≈: the same amount, converted by molar mass.

What was measured:
Salmonella typhimurium = assay: Antibacterial activity against Salmonella typhimurium ATCC 14028 after 24 hrs; type: functional, Salmonella enterica subsp. enterica serovar Typhimurium; conditions: Salmonella enterica, ATCC 14028, 24 h
Escherichia coli = assay: Antibacterial activity against Escherichia coli ATCC 35270 after 24 hrs; type: functional; conditions: ATCC 35270, 24 h
Sortase A = target: T1, Sortase A (Staphylococcus aureus, UniProt Q9S446); assay: Inhibition of Staphylococcus aureus ATCC 6538p recombinant SrtA; set-up: species or system ATCC 6538p r
T1 sequence (Q9S446 whole entry): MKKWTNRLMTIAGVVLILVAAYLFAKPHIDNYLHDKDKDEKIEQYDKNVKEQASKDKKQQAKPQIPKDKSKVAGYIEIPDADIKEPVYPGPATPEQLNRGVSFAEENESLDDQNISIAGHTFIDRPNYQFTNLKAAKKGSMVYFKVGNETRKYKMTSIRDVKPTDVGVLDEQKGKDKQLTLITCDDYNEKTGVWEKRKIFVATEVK

Staphylococcus aureus = assay: Antibacterial activity against Staphylococcus aureus ATCC 6538p after 24 hrs; type: functional
Candida albicans = assay: Antifungal activity against Candida albicans ATCC 10231 after 48 to 72 hrs; type: functional
[1] = test system: Trichophyton mentagrophytes; assay: Antifungal activity against Trichophyton mentagrophytes IFO 40996 after 48 to 72 hrs; type: functional
Bacillus subtilis = assay: Antibacterial activity against Bacillus subtilis ATCC 6633 after 24 hrs; type: functional; conditions: ATCC 6633, 24 h
Aspergillus fumigatus = assay: Antifungal activity against Aspergillus fumigatus HIC 6094 after 48 to 72 hrs; type: functional
Micrococcus luteus = assay: Antibacterial activity against Micrococcus luteus IFC 12708 after 24 hrs; type: functional; conditions: IFC 12708, 24 h
Trichophyton rubrum = assay: Antifungal activity against Trichophyton rubrum IFO 9185 after 48 to 72 hrs; type: functional
Isocitrate lyase = Isocitrate lyase (Candida albicans, UniProt Q9P8Q7); assay: Inhibition of Candida albicans recombinant ICL assessed as formation of glyoxylate phenylhydrazone by spectrophotometry
In short: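 Recombinant enzyme assayed spectrophotometrically with isocitrate and phenylhydrazine present. Absorbance at 324 nm was monitored for glyoxylate phenylhydrazone formation, and IC50 was determined.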

A549 = assay: Cytotoxicity against human A549 cells by MTT assay; type: functional; conditions: read-out: LC50 (the source's name)
Proteus vulgaris = assay: Antibacterial activity against Proteus vulgaris ATCC 3851 after 24 hrs; type: functional; conditions: ATCC 3851, 24 h
[2] = Inhibition of porcine cerebral cortex Na+/K+ ATPase assessed as formation of fluorescent 3-O-methylfluorescein from 3-O-methylfluorescein phosphate by fluorometry; type: tissue-based, Sus scrofa

Chain of Isocitrate lyase (Q9P8Q7 whole entry): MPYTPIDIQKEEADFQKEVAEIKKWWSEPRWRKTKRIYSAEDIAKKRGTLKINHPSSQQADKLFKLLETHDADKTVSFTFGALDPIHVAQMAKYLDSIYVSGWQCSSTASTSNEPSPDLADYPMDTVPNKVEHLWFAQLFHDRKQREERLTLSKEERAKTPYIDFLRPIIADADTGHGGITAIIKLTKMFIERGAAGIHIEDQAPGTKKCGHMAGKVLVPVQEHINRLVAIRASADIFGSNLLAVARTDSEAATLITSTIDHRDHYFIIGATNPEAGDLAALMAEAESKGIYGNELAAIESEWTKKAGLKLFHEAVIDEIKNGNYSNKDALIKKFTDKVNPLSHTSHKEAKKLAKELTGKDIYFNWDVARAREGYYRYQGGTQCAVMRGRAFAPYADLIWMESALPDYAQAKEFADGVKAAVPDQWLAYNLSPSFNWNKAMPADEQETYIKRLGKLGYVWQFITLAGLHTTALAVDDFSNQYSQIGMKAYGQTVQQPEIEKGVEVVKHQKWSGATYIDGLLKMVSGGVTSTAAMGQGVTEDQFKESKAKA

| Compound | MIC (Salmonella typhimurium) | MIC (Escherichia coli) | IC50 (Sortase A) | MIC (Staphylococcus aureus) | MIC (Candida albicans) | MIC [1] | MIC (Bacillus subtilis) | MIC (Aspergillus fumigatus) | MIC (Micrococcus luteus) | MIC (Trichophyton rubrum) | IC50 (Isocitrate lyase) | CC50 (A549) | MIC (Proteus vulgaris) | IC50 [2] |
| --- | --- | --- | --- | --- | --- | --- | --- | --- | --- | --- | --- | --- | --- | --- |
| Cc1ccc(S(=O)(=O)Oc2ccc(C(O)c3nccc4c3[nH]c3ccc(Br)cc34)cc2Br)cc1 (stereo not given) [EUDISTOMIN Y12] | > 100 µg/mL | > 100 µg/mL | > 166 µM | > 100 µg/mL | > 100 µg/mL | > 100 µg/mL | > 100 µg/mL | > 100 µg/mL | > 100 µg/mL | > 100 µg/mL | > 166 µM | 63.3 µM | > 100 µg/mL |  |
| Oc1ccc(C(O)c2nccc3c2[nH]c2ccccc23)cc1 (stereo not given) [EUDISTOMIN Y8] | > 100 µg/mL | > 100 µg/mL | > 344 µM | 100 µg/mL (≈ 344 µM) | > 100 µg/mL | > 100 µg/mL | 100 µg/mL (≈ 344 µM) | > 100 µg/mL | 100 µg/mL (≈ 344 µM) | > 100 µg/mL | 68.9 µM | > 344 µM | > 100 µg/mL | > 344 µM |
| O=C(O)CC[N+](=O)[O-] |  |  |  |  |  |  |  |  |  |  | 38.6 µM |  |  |  |
| OC(c1ccccc1)c1nccc2c1[nH]c1ccc(Br)cc12 (stereo not given) [EUDISTOMIN Y13] | > 100 µg/mL | > 100 µg/mL | > 283 µM | > 100 µg/mL | > 100 µg/mL | > 100 µg/mL | 100 µg/mL (≈ 283 µM) | > 100 µg/mL | 100 µg/mL (≈ 283 µM) | > 100 µg/mL | > 283 µM | 49 µM | > 100 µg/mL |  |
| COc1cccc2c1C(=O)c1c(O)c3c(c(O)c1C2=O)C[C@@](O)(C(=O)CO)C[C@@H]3O[C@H]1C[C@H](N)[C@H](O)[C@H](C)O1 [DOXORUBICIN] |  |  |  |  |  |  |  |  |  |  |  | 3.3 µM |  |  |
| O=C(c1cc(Br)c(O)c(Br)c1)c1nccc2c1[nH]c1cc(Br)ccc12 [EUDISTOMIN Y7] | 0.78 µg/mL (≈ 1.49 µM) | 50 µg/mL (≈ 95.2 µM) | > 190 µM | 3.12 µg/mL (≈ 5.95 µM) | > 100 µg/mL | > 100 µg/mL | 0.78 µg/mL (≈ 1.49 µM) | > 100 µg/mL | 1.56 µg/mL (≈ 2.97 µM) | > 100 µg/mL |  | 59 µM | 0.78 µg/mL (≈ 1.49 µM) | 11.3 µM |
| O=C(c1ccc(O)cc1)c1nccc2c1[nH]c1ccccc12 [EUDISTOMIN Y1] | > 100 µg/mL | > 100 µg/mL | > 347 µM | > 100 µg/mL | 50 µg/mL (≈ 173 µM) | 100 µg/mL (≈ 347 µM) | > 100 µg/mL | 50 µg/mL (≈ 173 µM) | > 100 µg/mL | 50 µg/mL (≈ 173 µM) | 48.2 µM | 59 µM | > 100 µg/mL |  |
| C[C@@H]1O[C@@H](O[C@H]2C[C@@H](O)[C@]3(CO)[C@H]4[C@H](O)C[C@]5(C)[C@@H](C6=CC(=O)OC6)CC[C@]5(O)[C@@H]4CC[C@]3(O)C2)[C@H](O)[C@H](O)[C@H]1O [OUABAIN] |  |  |  |  |  |  |  |  |  |  |  |  |  | 6.3 µM |
| O=C(c1ccc(O)c(Br)c1)c1nccc2c1[nH]c1ccc(Br)cc12 [EUDISTOMIN Y4] | 0.39 µg/mL (≈ 0.874 µM) | 50 µg/mL (≈ 112 µM) | 163 µM | 3.12 µg/mL (≈ 7.01 µM) | > 100 µg/mL | > 100 µg/mL | 0.78 µg/mL (≈ 1.75 µM) | > 100 µg/mL | 1.56 µg/mL (≈ 3.5 µM) | > 100 µg/mL |  | 48.4 µM | 0.39 µg/mL (≈ 0.874 µM) | 7.5 µM |
| Oc1c(Br)cc(C(O)c2nccc3c2[nH]c2ccc(Br)cc23)cc1Br (stereo not given) [EUDISTOMIN Y11] | 3.12 µg/mL (≈ 5.93 µM) | 100 µg/mL (≈ 190 µM) | > 190 µM | 6.25 µg/mL (≈ 11.9 µM) | > 100 µg/mL | > 100 µg/mL | 3.12 µg/mL (≈ 5.93 µM) | > 100 µg/mL | 3.12 µg/mL (≈ 5.93 µM) | > 100 µg/mL |  | > 190 µM | 3.12 µg/mL (≈ 5.93 µM) | 32.8 µM |
| O=C(c1cc(Br)c(O)c(Br)c1)c1nccc2c1[nH]c1ccccc12 [EUDISTOMIN Y5] | 0.78 µg/mL (≈ 1.75 µM) | 100 µg/mL (≈ 224 µM) | 146 µM | 6.25 µg/mL (≈ 14 µM) | > 100 µg/mL | > 100 µg/mL | 3.12 µg/mL (≈ 7.01 µM) | > 100 µg/mL | 3.12 µg/mL (≈ 7.01 µM) | > 100 µg/mL |  | 85.4 µM | 1.56 µg/mL (≈ 3.5 µM) | 19.8 µM |
| O=C(c1ccc(O)cc1)c1nccc2c1[nH]c1ccc(Br)cc12 [EUDISTOMIN Y2] | 50 µg/mL (≈ 136 µM) | > 100 µg/mL | > 272 µM | 50 µg/mL (≈ 136 µM) | 6.25 µg/mL (≈ 17 µM) | > 100 µg/mL | 25 µg/mL (≈ 68.1 µM) | > 100 µg/mL | 25 µg/mL (≈ 68.1 µM) | > 100 µg/mL | 50.2 µM | 65.6 µM | 25 µg/mL (≈ 68.1 µM) | 209 µM |
| O=C(c1cc(Br)c(O)c(Br)c1)c1nccc2c1[nH]c1ccc(Br)cc12 [EUDISTOMIN Y6] | 0.39 µg/mL (≈ 0.743 µM) | 50 µg/mL (≈ 95.2 µM) | > 190 µM | 1.56 µg/mL (≈ 2.97 µM) | > 100 µg/mL | > 100 µg/mL | 1.56 µg/mL (≈ 2.97 µM) | > 100 µg/mL | 1.56 µg/mL (≈ 2.97 µM) | > 100 µg/mL |  | 60 µM | 0.78 µg/mL (≈ 1.49 µM) | 10.1 µM |
| O=C(c1ccc(O)c(Br)c1)c1nccc2c1[nH]c1ccccc12 [EUDISTOMIN Y3] | 6.25 µg/mL (≈ 17 µM) | 100 µg/mL (≈ 272 µM) | > 272 µM | 12.5 µg/mL (≈ 34 µM) | > 100 µg/mL | > 100 µg/mL | 12.5 µg/mL (≈ 34 µM) | > 100 µg/mL | 12.5 µg/mL (≈ 34 µM) | > 100 µg/mL | > 272 µM | 253 µM | 6.25 µg/mL (≈ 17 µM) | 22.5 µM |
| CC1(C)S[C@@H]2[C@H](NC(=O)[C@H](N)c3ccccc3)C(=O)N2[C@H]1C(=O)O [AMPICILLIN] | 0.78 µg/mL (≈ 2.23 µM) | 6.25 µg/mL (≈ 17.9 µM) |  | 0.39 µg/mL (≈ 1.12 µM) |  |  | 0.78 µg/mL (≈ 2.23 µM) |  | 0.39 µg/mL (≈ 1.12 µM) |  |  |  | 0.39 µg/mL (≈ 1.12 µM) |  |
| Oc1c(Br)cc(C(O)c2nccc3c2[nH]c2ccccc23)cc1Br (stereo not given) [EUDISTOMIN Y10] | 12.5 µg/mL (≈ 27.9 µM) | > 100 µg/mL | > 223 µM | 25 µg/mL (≈ 55.8 µM) | > 100 µg/mL | > 100 µg/mL | 25 µg/mL (≈ 55.8 µM) | > 100 µg/mL | 12.5 µg/mL (≈ 27.9 µM) | > 100 µg/mL |  | > 223 µM | 12.5 µg/mL (≈ 27.9 µM) | 122 µM |
| C[C@@H]1[C@H](O)[C@@H](C)/C=C/C=C/C=C/C=C/C=C/C=C/C=C/[C@H](O[C@@H]2O[C@H](C)[C@@H](O)[C@H](N)[C@@H]2O)C[C@@H]2O[C@](O)(C[C@@H](O)C[C@@H](O)[C@H](O)CC[C@@H](O)C[C@@H](O)CC(=O)O[C@H]1C)C[C@H](O)[C@H]2C(=O)O [AMPHOTERICIN B] |  |  |  |  | 0.39 µg/mL (≈ 0.422 µM) | 0.39 µg/mL (≈ 0.422 µM) |  | 0.78 µg/mL (≈ 0.844 µM) |  | 0.78 µg/mL (≈ 0.844 µM) |  |  |  |  |
| Oc1ccc(C(O)c2nccc3c2[nH]c2ccc(Br)cc23)cc1Br (stereo not given) [EUDISTOMIN Y9] | > 100 µg/mL | > 100 µg/mL | > 223 µM | 6.25 µg/mL (≈ 13.9 µM) | > 100 µg/mL | > 100 µg/mL | > 100 µg/mL | > 100 µg/mL | > 100 µg/mL | > 100 µg/mL |  | 17.9 µM | > 100 µg/mL | 33.3 µM |
